What was measured:
[1] = Drug uptake in tumor of C.B-17 SCID beige mouse xenografted with human MOLM16 cells at 3 to 30 mg/kg administered via oral gavage […] measured 2 to 24 hrs post last dose by LC-MS/MS method; assay type: ADME, organism-based, Neoplasm; details: in vivo
Summary of the method: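 In MOLM-16 xenograft mice given single oral doses of 3–30 mg/kg, plasma and tumor were sampled from 2 to 24 h. Tumor was homogenized in 4 volumes of water. Both matrices were extracted with acetonitrile with labetalol as internal standard and measured by LC-MS/MS. Levels were corrected for plasma protein and tissue binding to give unbound concentrations.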

[2] = Antitumor activity against human MOLM16 cells xenografted in C.B-17 SCID beige mouse assessed as tumor growth inhibition at 3 mg/kg administered via oral gavage as bid for 21 days relative to control; assay type: functional; details: read-out: TGI
Summary of the method: (§1)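 Female C.B-17 SCID.bg mice received 5 million MOLM-16 cells s.c. in HBSS/Matrigel in the right flank. Dosing began at 130–300 mm3: oral gavage BID for 21 days in 0.5% methylcellulose, 0.2% Tween 80, n=10/group. Caliper volumes taken; %TGI computed from the area under the mixed-model spline-fitted curve per day versus vehicle.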

Mus musculus [3] = assay: In vivo inhibition of CBP in human MOLM16 cells xenografted in C.B-17 SCID beige mouse assessed as suppression of MYC transcript levels at 30 mg/kg administered via oral gavage […] measured 2 hrs post last dose by real time-PCR method relative to control; assay type: functional
Summary of the method: (§2)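 MOLM-16 subcutaneous xenografts in SCID beige mice received single oral doses of 3–30 mg/kg (n=3/group). Tumors were taken at time points from 2 to 24 h. MYC transcript was measured in tumor RNA by one-step TaqMan qRT-PCR with ACTB as housekeeping gene. Results are given relative to vehicle-treated animals by the comparative Ct method.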

Cytochrome P450 1A2 = Cytochrome P450 1A2 (Homo sapiens, UniProt P05177); assay: Inhibition of CYP1A2 (unknown origin); assay type: ADME
Cytochrome P450 2D6 = Cytochrome P450 2D6 (Homo sapiens, UniProt P10635); assay: Inhibition of CYP2D6 (unknown origin); assay type: ADME
Mus musculus [4] = assay: In vivo inhibition of CBP in human MOLM16 cells xenografted in C.B-17 SCID beige mouse assessed as suppression of MYC transcript levels at 10 mg/kg administered via oral gavage […] measured 2 hrs post last dose by real time-PCR method relative to control; assay type: functional; summary of the method: as §2
[5] = Cytotoxicity against induced-Treg cells differentiated from human PBMC derived naive CD4-positive T cells assessed as effect on cell viability at 0.001 to 2 uM measured after 4 days by […] dye-based flow cytometry; details: 96 h
Summary of the method: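 Naïve CD4+ T cells from healthy-donor PBMC were differentiated to iTregs with anti-CD3, anti-CD28, rIL-2 (10 ng/ml) and rTGFβ in RPMI-1640 with 10% FCS. Compound was tested from 2 µM in 2-fold dilutions, with DMSO as control. Cells were harvested on day 4 and viability was scored by flow cytometry with a fixable viability dye.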

Mus musculus [6] = assay: In vivo inhibition of CBP in human MOLM16 cells xenografted in C.B-17 SCID beige mouse assessed as MYC transcript levels at 3 mg/kg administered via oral gavage as bid for 21 days measured 16 hrs post last dose by real time-PCR method; assay type: functional; design: scale not given: the % may be the effect or the level left
Plasma = assay: Drug uptake in plasma of C.B-17 SCID beige mouse xenografted with human MOLM16 cells at 3 to 30 mg/kg administered via oral gavage as bid for 21 days measured 2 to 24 hrs post last dose by LC-MS/MS method; assay type: ADME, organism-based; details: in vivo
[7] = Antitumor activity against human MOLM16 cells xenografted in C.B-17 SCID beige mouse assessed as tumor growth inhibition at 10 mg/kg administered via oral gavage as bid for 21 days relative to control; assay type: functional; details: read-out: TGI; summary of the method: as §1
Cytochrome P450 3A4 = Cytochrome P450 3A4 (Homo sapiens, UniProt P08684); assay: Inhibition of CYP3A4 (unknown origin); assay type: ADME
CREB-binding protein [8] = target: T1, CREB-binding protein (Homo sapiens, UniProt Q92793); assay: Displacement of biotinylated histone H3K14 peptide ligand from human recombinant His-tagged CBP measured after 10 mins by TR-FRET assay
CREB-binding protein [9] = target: T1, CREB-binding protein; assay: Inhibition of Halo-tagged histone H3.3 binding to NanoLuc luciferase conjugated human CBP expressed in HEK293 cells after overnight incubation by BRET assay; assay type: cell-based
[10] = target: Bromodomain-containing protein 4 (Homo sapiens, UniProt O60885); assay: Displacement of biotinylated histone H3K14 peptide ligand from human recombinant His-tagged BRD4 bromodomain-2 measured after 10 mins by TR-FRET assay
CREB-binding protein [11] = target: T1, CREB-binding protein; assay: Inhibition of CBP in human MV-4-11 cells assessed as decrease in MYC expression incubated for 4 hrs measured by luminescence method; assay type: cell-based

T1 sequence (Q92793 whole entry): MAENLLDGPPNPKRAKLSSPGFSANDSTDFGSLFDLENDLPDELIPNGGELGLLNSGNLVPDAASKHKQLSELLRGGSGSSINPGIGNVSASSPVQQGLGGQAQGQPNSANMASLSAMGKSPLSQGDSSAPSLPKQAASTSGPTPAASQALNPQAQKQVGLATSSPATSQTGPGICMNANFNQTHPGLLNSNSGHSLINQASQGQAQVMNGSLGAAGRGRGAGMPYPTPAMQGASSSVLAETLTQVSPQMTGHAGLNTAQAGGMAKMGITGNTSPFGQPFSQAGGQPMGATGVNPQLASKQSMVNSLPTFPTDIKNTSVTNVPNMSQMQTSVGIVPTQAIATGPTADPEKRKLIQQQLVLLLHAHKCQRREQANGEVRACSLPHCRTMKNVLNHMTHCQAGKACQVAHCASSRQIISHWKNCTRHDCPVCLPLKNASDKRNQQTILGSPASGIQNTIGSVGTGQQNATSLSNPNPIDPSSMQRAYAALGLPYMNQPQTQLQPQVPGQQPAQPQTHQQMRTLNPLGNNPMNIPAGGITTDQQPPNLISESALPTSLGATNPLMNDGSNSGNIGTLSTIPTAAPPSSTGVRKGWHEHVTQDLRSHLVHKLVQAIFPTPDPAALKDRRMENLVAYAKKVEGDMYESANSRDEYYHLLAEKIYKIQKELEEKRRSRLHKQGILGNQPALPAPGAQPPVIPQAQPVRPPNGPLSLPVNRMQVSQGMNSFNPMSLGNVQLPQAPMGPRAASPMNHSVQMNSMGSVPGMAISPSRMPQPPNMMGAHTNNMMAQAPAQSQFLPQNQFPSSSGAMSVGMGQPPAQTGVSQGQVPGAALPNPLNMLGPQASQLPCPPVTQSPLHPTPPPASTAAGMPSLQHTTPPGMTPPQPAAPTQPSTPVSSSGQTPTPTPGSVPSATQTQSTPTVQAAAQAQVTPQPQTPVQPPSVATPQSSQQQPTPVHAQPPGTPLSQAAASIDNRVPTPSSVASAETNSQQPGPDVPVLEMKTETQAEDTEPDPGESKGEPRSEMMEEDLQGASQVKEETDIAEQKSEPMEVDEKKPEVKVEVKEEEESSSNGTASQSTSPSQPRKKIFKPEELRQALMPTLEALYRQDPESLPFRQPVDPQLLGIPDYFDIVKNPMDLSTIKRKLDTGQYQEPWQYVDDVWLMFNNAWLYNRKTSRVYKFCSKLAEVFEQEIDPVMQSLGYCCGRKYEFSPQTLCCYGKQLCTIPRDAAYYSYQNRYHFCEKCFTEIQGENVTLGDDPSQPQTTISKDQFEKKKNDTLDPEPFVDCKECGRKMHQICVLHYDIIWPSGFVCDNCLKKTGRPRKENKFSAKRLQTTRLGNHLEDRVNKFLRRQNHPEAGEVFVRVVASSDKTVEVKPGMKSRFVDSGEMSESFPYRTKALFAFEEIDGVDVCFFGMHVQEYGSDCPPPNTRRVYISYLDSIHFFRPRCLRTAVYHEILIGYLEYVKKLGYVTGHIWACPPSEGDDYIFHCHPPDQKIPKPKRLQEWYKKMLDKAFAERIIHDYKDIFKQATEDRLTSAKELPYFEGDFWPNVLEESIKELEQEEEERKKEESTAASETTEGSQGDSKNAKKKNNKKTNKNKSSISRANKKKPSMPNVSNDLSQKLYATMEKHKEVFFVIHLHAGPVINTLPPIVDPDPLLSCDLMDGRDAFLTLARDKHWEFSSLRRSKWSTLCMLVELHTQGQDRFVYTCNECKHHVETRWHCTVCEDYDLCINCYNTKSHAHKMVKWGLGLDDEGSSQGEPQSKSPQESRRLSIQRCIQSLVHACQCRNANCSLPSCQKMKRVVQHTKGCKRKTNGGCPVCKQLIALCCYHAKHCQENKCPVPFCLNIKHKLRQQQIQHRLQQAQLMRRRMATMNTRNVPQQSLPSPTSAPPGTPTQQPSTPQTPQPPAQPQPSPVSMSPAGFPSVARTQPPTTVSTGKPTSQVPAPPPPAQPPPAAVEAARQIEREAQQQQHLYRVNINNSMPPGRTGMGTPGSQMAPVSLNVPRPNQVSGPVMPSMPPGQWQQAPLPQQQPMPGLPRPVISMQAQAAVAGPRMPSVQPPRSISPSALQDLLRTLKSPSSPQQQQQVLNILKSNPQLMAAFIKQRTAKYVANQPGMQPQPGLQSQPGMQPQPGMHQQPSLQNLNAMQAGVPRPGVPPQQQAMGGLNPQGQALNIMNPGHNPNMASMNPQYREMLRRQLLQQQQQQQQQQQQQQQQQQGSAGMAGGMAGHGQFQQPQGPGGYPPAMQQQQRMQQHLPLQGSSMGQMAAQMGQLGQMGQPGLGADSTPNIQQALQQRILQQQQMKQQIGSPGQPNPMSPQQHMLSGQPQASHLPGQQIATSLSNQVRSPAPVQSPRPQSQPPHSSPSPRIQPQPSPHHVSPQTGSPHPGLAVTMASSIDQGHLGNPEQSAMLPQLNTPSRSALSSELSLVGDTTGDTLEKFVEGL
Chain of Cytochrome P450 3A4 (P08684 whole entry): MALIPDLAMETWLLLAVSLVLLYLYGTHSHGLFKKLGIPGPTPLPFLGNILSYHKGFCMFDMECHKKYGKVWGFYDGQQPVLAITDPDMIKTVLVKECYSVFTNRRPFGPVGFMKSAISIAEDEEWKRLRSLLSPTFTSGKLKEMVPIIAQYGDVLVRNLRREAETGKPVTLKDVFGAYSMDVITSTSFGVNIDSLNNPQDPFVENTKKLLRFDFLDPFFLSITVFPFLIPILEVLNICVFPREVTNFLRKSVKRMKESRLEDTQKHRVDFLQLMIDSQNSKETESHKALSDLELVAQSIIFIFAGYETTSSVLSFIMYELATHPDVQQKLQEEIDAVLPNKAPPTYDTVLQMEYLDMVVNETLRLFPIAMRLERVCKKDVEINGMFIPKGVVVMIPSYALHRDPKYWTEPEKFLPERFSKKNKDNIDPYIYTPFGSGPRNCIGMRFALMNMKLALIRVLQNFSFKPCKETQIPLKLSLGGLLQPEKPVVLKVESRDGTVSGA
Chain of Cytochrome P450 1A2 (P05177 whole entry): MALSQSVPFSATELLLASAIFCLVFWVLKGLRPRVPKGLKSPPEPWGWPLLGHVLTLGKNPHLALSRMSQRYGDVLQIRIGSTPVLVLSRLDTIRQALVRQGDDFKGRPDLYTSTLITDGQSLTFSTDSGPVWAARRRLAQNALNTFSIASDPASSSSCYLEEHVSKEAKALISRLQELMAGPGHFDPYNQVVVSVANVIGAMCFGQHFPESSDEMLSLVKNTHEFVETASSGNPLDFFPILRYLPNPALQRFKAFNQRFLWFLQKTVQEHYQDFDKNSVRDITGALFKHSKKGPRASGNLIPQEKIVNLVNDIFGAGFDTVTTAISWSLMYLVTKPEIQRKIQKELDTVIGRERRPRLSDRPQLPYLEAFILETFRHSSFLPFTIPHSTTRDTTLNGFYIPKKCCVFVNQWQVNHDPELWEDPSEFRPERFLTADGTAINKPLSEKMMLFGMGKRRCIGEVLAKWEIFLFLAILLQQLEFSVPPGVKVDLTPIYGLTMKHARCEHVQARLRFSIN
Chain of Cytochrome P450 2D6 (P10635 whole entry): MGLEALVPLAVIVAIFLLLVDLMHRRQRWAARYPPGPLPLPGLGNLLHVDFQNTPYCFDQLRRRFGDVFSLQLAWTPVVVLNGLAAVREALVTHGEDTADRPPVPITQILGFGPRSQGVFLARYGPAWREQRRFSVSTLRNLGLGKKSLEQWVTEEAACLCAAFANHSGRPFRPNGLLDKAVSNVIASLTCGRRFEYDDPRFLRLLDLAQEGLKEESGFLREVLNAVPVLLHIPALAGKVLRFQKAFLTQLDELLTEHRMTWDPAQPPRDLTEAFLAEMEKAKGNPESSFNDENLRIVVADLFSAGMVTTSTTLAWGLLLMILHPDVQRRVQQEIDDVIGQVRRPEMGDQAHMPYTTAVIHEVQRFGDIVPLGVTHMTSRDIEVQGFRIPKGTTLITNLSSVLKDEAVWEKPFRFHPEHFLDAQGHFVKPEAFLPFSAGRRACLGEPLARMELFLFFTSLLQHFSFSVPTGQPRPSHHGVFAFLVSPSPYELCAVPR

SMILES | Drug uptake [1] | inhibition in vivo at 3 mg/kg [2] [%] | Imax (Mus musculus [3]) [%] | IC50 (Cytochrome P450 1A2) [nM] | IC50 (Cytochrome P450 2D6) [nM] | Imax (Mus musculus [4]) [%] | Activity [5] | Activity (Mus musculus [6]) [%] | Drug uptake (Plasma) | inhibition in vivo at 10 mg/kg [7] [%] | IC50 (Cytochrome P450 3A4) [nM] | IC50 (CREB-binding protein [8]) [nM] | IC50 (CREB-binding protein [9]) [nM] | IC50 [10] [nM] | EC50 (CREB-binding protein [11]) [nM]
CNC(=O)N1CCc2c(c(N3CCCc4cc(-c5cnn(C)c5)c(C(F)F)cc43)nn2C2CCOCC2)C1 | Active | 73 | 88 | > 10000 | > 10000 | 87 | Non-Toxic | 150 | Active | 71 | > 10000 |  |  |  | 
CC(=O)N1CCc2c(c(N3CCCc4cc(-c5cnn(C)c5)c(C(F)F)cc43)nn2C2CCOCC2)C1 |  |  |  |  |  |  |  |  |  |  |  | 1.1 | 12 | > 20000 | 14

— ChEMBL document CHEMBL4052814, “GNE-781, A Highly Advanced Potent and Selective Bromodomain Inhibitor of Cyclic Adenosine Monophosphate Response Element Binding Protein, Binding Protein (CBP)” (J Med Chem, 2017)
